Measurements from ChEMBL document CHEMBL1275595, “Antimicrobial activity of a halocidin-derived peptide resistant to attacks by proteases” (2010).
≈ marks a conversion by molar mass, not a printed value. Calls of active or inactive are those of the source. No cut-off for these calls is given here. Numbered stars: 1 amine (or outer) side, 2 acyl side, 3 side chain; on linkers, the order of the positions; unused ones are H or OH. Bridge positions count the residues as written; N and C are the ends. Square brackets hold non-standard residues; d marks the D form. Peptide text beside a SMILES is read from it. I, II: the chains in the order shown. Gly(αS-SH) = O=C([C@@H](N[*:1])S[*:3])[*:2]; Nva(4-oxo) = CC(=O)C[C@H](N)C(=O)O

Key:
Staphylococcus aureus [1] = assay: Antimicrobial activity against methicillin-resistant Staphylococcus aureus CCARM 3696 by radial diffusion assay incubated with chymotrypsin; assay type: functional, organism-based
Staphylococcus aureus [2] = assay: Antimicrobial activity against methicillin-resistant Staphylococcus aureus CCARM 3696 by radial diffusion assay incubated with trypsin; assay type: functional, organism-based
Staphylococcus aureus [3] = assay: Antimicrobial activity against methicillin-resistant Staphylococcus aureus CCARM 3696 after 18 hrs by broth dilution method; assay type: functional; conditions: CCARM 3696, 18 h
Summary of the method: (§1)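 Broth dilution per CLSI. Bacteria were grown overnight to stationary phase in Mueller-Hinton broth and diluted in fresh MHB to 2 × 10^5 CFU/ml. Stocks at 640 μg/ml in 0.01% acetic acid were 2-fold serially diluted to 10 μg/ml, and 11 μl was added to 100 μl of bacteria. After 18 h at 37°C, MIC was the lowest concentration with no visible turbidity. Run in triplicate.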

Bacillus subtilis = assay: Antimicrobial activity against Bacillus subtilis KCTC 2213 after 18 hrs by broth dilution method; assay type: functional; conditions: KCTC 2213, 18 h
Summary of the method: (§2)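 Broth microdilution following CLSI recommendations. Bacteria were grown overnight to stationary phase in Mueller-Hinton broth, then diluted in fresh MHB to 2 × 10^5 CFU/ml. Peptide or antibiotic stocks of 640 μg/ml in 0.01% acetic acid were serially 2-fold diluted to 10 μg/ml, and each was added to the bacterial suspension at 11 μl per 100 μl. Plates were incubated 18 h at 37°C. MIC was taken as the lowest concentration giving no visible turbidity, in triplicate.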

Micrococcus luteus = assay: Antimicrobial activity against Micrococcus luteus KCTC 9341 after 18 hrs by broth dilution method; assay type: functional; conditions: KCTC 9341, 18 h; summary of the method: as §2
Enterococcus faecium = assay: Antimicrobial activity against vancomycin-resistant Enterococcus faecium CCARM 5028 after 18 hrs by broth dilution method; assay type: functional; conditions: CCARM 5028, 18 h; summary of the method: as §1
Listeria monocytogenes = assay: Antimicrobial activity against Listeria monocytogenes KCTC 19111 after 18 hrs by broth dilution method; assay type: functional; conditions: KCTC 19111, 18 h; summary of the method: as §2
Pseudomonas aeruginosa = assay: Antimicrobial activity against multidrug-resistant Pseudomonas aeruginosa CCARM 2161 after 18 hrs by broth dilution method; assay type: functional; conditions: CCARM 2161, 18 h; summary of the method: as §1
Escherichia coli = assay: Antimicrobial activity against Escherichia coli KCTC 1039 after 18 hrs by broth dilution method; assay type: functional; conditions: KCTC 1039, 18 h; summary of the method: as §2
Klebsiella oxytoca = assay: Antimicrobial activity against Klebsiella oxytoca KCTC 1686 after 18 hrs by broth dilution method; assay type: functional; conditions: KCTC 1686, 18 h; summary of the method: as §2
Citrobacter freundii = assay: Antimicrobial activity against Citrobacter freundii KCTC 2359 after 18 hrs by broth dilution method; assay type: functional; conditions: KCTC 2359, 18 h; summary of the method: as §2
Salmonella enterica = assay: Antimicrobial activity against Salmonella enterica KCTC 2930 after 18 hrs by broth dilution method; assay type: functional; conditions: KCTC 2930, 18 h; summary of the method: as §2

| SMILES | Activity (Staphylococcus aureus [1]) | Activity (Staphylococcus aureus [2]) | MIC (Staphylococcus aureus [3]) | MIC (Bacillus subtilis) | MIC (Micrococcus luteus) | MIC (Enterococcus faecium) | MIC (Listeria monocytogenes) | MIC (Pseudomonas aeruginosa) | MIC (Escherichia coli) | MIC (Klebsiella oxytoca) | MIC (Citrobacter freundii) | MIC (Salmonella enterica) |
| --- | --- | --- | --- | --- | --- | --- | --- | --- | --- | --- | --- | --- |
| CC(C)C[C@H](NC(=O)CNC(=O)[C@H](Cc1cnc[nH]1)NC(=O)[C@@H](N)Cc1cnc[nH]1)C(=O)N[C@@H](CC(N)=O)C(=O)N[C@@H](CSSC[C@H](NC(=O)[C@H](CC(N)=O)NC(=O)[C@H](CC(C)C)NC(=O)CNC(=O)[C@H](Cc1cnc[nH]1)NC(=O)[C@@H](N)Cc1cnc[nH]1)C(=O)N[C@@H](C)C(=O)N[C@@H](CCCCN)C(=O)NCC(=O)N[C@H](C(=O)N[C@@H](CC(C)C)C(=O)N[C@@H](C)C(N)=O)C(C)C)C(=O)N[C@@H](C)C(=O)N[C@@H](CCCCN)C(=O)NCC(=O)N[C@H](C(=O)N[C@@H](CC(C)C)C(=O)N[C@@H](C)C(N)=O)C(C)C (I: H-HHGLNCAKGVLA-NH2 / II: H-HHGLNCAKGVLA-NH2; disulfide I:6-II:6) | Active | – | – | – | – | – | – | – | – | – | – | – |
| CC(=O)C[C@H](NC(=O)[C@H](CC(C)C)NC(=O)CNC(=O)[C@H](Cc1cnc[nH]1)NC(=O)[C@H](Cc1cnc[nH]1)NC(=O)[C@H](CC(C)C)NC(=O)[C@H](CC(C)C)NC(=O)[C@H](C)NC(=O)[C@H](CC(N)=O)NC(=O)[C@H](CC(C)C)NC(=O)[C@@H](N)Cc1c[nH]c2ccccc12)C(=O)N[C@@H](CSSC[C@H](NC(=O)[C@H](CC(N)=O)NC(=O)[C@H](CC(C)C)NC(=O)CNC(=O)[C@H](Cc1cnc[nH]1)NC(=O)[C@H](Cc1cnc[nH]1)NC(=O)[C@H](CC(C)C)NC(=O)[C@H](CC(C)C)NC(=O)[C@H](C)NC(=O)[C@H](CC(N)=O)NC(=O)[C@H](CC(C)C)NC(=O)[C@@H](N)Cc1c[nH]c2ccccc12)C(=O)N[C@@H](C)C(=O)N[C@@H](CCCCN)C(=O)O)C(=O)N[C@@H](C)C(=O)N[C@@H](CCCCN)C(=O)O (I: H-WLNALLHHGL[Nva(4-oxo)]CAK-OH / II: H-WLNALLHHGLNCAK-OH; disulfide I:12-II:12) | – | inactive | – | – | – | – | – | – | – | – | – | – |
| CC(C)C[C@H](NC(=O)CNC(=O)[C@H](Cc1cnc[nH]1)NC(=O)[C@H](Cc1cnc[nH]1)NC(=O)[C@H](CC(C)C)NC(=O)[C@H](CC(C)C)NC(=O)[C@H](C)N)C(=O)N[C@@H](CC(N)=O)C(=O)N[C@@H](CSSC[C@H](NC(=O)[C@H](CC(N)=O)NC(=O)[C@H](CC(C)C)NC(=O)CNC(=O)[C@H](Cc1cnc[nH]1)NC(=O)[C@H](Cc1cnc[nH]1)NC(=O)[C@H](CC(C)C)NC(=O)[C@H](CC(C)C)NC(=O)[C@H](C)NC(=O)[C@H](CC(N)=O)NC(=O)[C@H](CC(C)C)NC(=O)[C@H](Cc1c[nH]c2ccccc12)NC(=O)[C@@H](N)CCCCN)C(=O)N[C@@H](C)C(=O)N[C@@H](CCCCN)C(=O)NCC(=O)N[C@H](C(=O)N[C@@H](CC(C)C)C(=O)N[C@@H](C)C(N)=O)C(C)C)C(=O)N[C@@H](C)C(=O)N[C@@H](CCCCN)C(=O)NCC(=O)N[C@H](C(=O)N[C@@H](CC(C)C)C(=O)N[C@@H](C)C(N)=O)C(C)C (I: H-KWLNALLHHGLNCAKGVLA-NH2 / II: H-ALLHHGLNCAKGVLA-NH2; disulfide I:13-II:9) | – | – | 8 µg/mL (≈ 2.24 µM) | 4 µg/mL (≈ 1.12 µM) | 8 µg/mL (≈ 2.24 µM) | 4 µg/mL (≈ 1.12 µM) | 4 µg/mL (≈ 1.12 µM) | 8 µg/mL (≈ 2.24 µM) | 4 µg/mL (≈ 1.12 µM) | 4 µg/mL (≈ 1.12 µM) | 8 µg/mL (≈ 2.24 µM) | 4 µg/mL (≈ 1.12 µM) |
| CC(C)C[C@H](NC(=O)[C@H](CC(C)C)NC(=O)[C@H](C)NC(=O)[C@H](CC(N)=O)NC(=O)[C@H](CC(C)C)NC(=O)[C@H](Cc1c[nH]c2ccccc12)NC(=O)[C@@H](N)CCCCN)C(=O)O (H-KWLNALL-OH) | inactive | – | – | – | – | – | – | – | – | – | – | – |
| CC(C)(O/N=C(\C(=O)N[C@@H]1C(=O)N2C(C(=O)[O-])=C(C[n+]3ccccc3)CS[C@H]12)c1csc(N)n1)C(=O)O [CEFTAZIDIME] | – | – | > 64 µg/mL | 4 µg/mL (≈ 7.32 µM) | > 64 µg/mL | > 64 µg/mL | < 1 µg/mL | 4 µg/mL (≈ 7.32 µM) | < 1 µg/mL | < 1 µg/mL | 8 µg/mL (≈ 14.6 µM) | > 64 µg/mL |
| C[C@H]1[C@H](NC(=O)/C(=N\OC(C)(C)C(=O)O)c2csc(N)n2)C(=O)N1S(=O)(=O)O [AZTREONAM] | – | – | > 64 µg/mL | > 64 µg/mL | > 64 µg/mL | > 64 µg/mL | < 1 µg/mL | 8 µg/mL (≈ 18.4 µM) | < 1 µg/mL | < 1 µg/mL | 4 µg/mL (≈ 9.19 µM) | > 64 µg/mL |
| CC(C)C[C@H](NC(=O)CNC(=O)[C@H](Cc1cnc[nH]1)NC(=O)[C@H](Cc1cnc[nH]1)NC(=O)[C@H](CC(C)C)NC(=O)[C@H](CC(C)C)NC(=O)[C@H](C)NC(=O)[C@H](CC(N)=O)NC(=O)[C@H](CC(C)C)NC(=O)[C@H](Cc1c[nH]c2ccccc12)NC(=O)[C@@H](N)CCCCN)C(=O)N[C@@H](CC(N)=O)C(=O)N[C@@H](CSSC[C@H](NC(=O)[C@H](CC(N)=O)NC(=O)[C@H](CC(C)C)NC(=O)CNC(=O)[C@H](Cc1cnc[nH]1)NC(=O)[C@H](Cc1cnc[nH]1)NC(=O)[C@H](CC(C)C)NC(=O)[C@H](CC(C)C)NC(=O)[C@H](C)NC(=O)[C@H](CC(N)=O)NC(=O)[C@H](CC(C)C)NC(=O)[C@H](Cc1c[nH]c2ccccc12)NC(=O)[C@@H](N)CCCCN)C(=O)N[C@@H](C)C(=O)N[C@@H](CCCCN)C(=O)NCC(=O)N[C@H](C(=O)N[C@@H](CC(C)C)C(=O)N[C@@H](C)C(N)=O)C(C)C)C(=O)N[C@@H](C)C(=O)N[C@@H](CCCCN)C(=O)O (I: H-KWLNALLHHGLNCAKGVLA-NH2 / II: H-KWLNALLHHGLNCAK-OH; disulfide I:13-II:13) | – | Active | – | – | – | – | – | – | – | – | – | – |
| CC(C)C[C@H](NC(=O)CNC(=O)[C@H](Cc1cnc[nH]1)NC(=O)[C@H](Cc1cnc[nH]1)NC(=O)[C@H](CC(C)C)NC(=O)[C@H](CC(C)C)NC(=O)[C@H](C)NC(=O)[C@H](CC(N)=O)NC(=O)[C@H](CC(C)C)NC(=O)[C@H](Cc1c[nH]c2ccccc12)NC(=O)[C@@H](N)CCCCN)C(=O)N[C@@H](CC(N)=O)C(=O)N[C@@H](CSSC[C@H](NC(=O)[C@H](CC(N)=O)NC(=O)[C@H](CC(C)C)NC(=O)CNC(=O)[C@H](Cc1cnc[nH]1)NC(=O)[C@H](Cc1cnc[nH]1)NC(=O)[C@H](CC(C)C)NC(=O)[C@H](CC(C)C)NC(=O)[C@H](C)NC(=O)[C@H](CC(N)=O)NC(=O)[C@H](CC(C)C)NC(=O)[C@H](Cc1c[nH]c2ccccc12)NC(=O)[C@@H](N)CCCCN)C(=O)N[C@@H](C)C(=O)N[C@@H](CCCCN)C(=O)O)C(=O)N[C@@H](C)C(=O)N[C@@H](CCCCN)C(=O)O (I: H-KWLNALLHHGLNCAK-OH / II: H-KWLNALLHHGLNCAK-OH; disulfide I:13-II:13) | – | Active | – | – | – | – | – | – | – | – | – | – |
| CC(C)C[C@H](NC(=O)CNC(=O)[C@H](Cc1cnc[nH]1)NC(=O)[C@H](Cc1cnc[nH]1)NC(=O)[C@H](CC(C)C)NC(=O)[C@H](CC(C)C)NC(=O)[C@H](C)NC(=O)[C@H](CC(N)=O)NC(=O)[C@H](CC(C)C)NC(=O)[C@H](Cc1c[nH]c2ccccc12)NC(=O)[C@@H](N)CCCCN)C(=O)N[C@@H](CC(N)=O)C(=O)N[C@@H](CSS[C@H](NC(=O)[C@H](CC(N)=O)NC(=O)[C@H](CC(C)C)NC(=O)CNC(=O)[C@H](Cc1cnc[nH]1)NC(=O)[C@H](Cc1cnc[nH]1)NC(=O)[C@H](CC(C)C)NC(=O)[C@H](CC(C)C)NC(=O)[C@H](C)NC(=O)[C@H](CC(N)=O)NC(=O)[C@H](CC(C)C)NC(=O)[C@@H](N)Cc1c[nH]c2ccccc12)C(=O)N[C@@H](C)C(=O)N[C@@H](CCCCN)C(=O)O)C(=O)N[C@@H](C)C(=O)N[C@@H](CCCCN)C(=O)O (I: H-KWLNALLHHGLNCAK-OH / II: H-WLNALLHHGLN[Gly(αS-SH)]AK-OH; disulfide I:13-II:12) | – | Active | – | – | – | – | – | – | – | – | – | – |
| CO/N=C(\C(=O)N[C@@H]1C(=O)N2C(C(=O)O)=C(CSc3nc(=O)c(O)nn3C)CS[C@H]12)c1csc(N)n1 [CEFTRIAXONE] | – | – | > 64 µg/mL | < 1 µg/mL | 16 µg/mL (≈ 28.9 µM) | > 64 µg/mL | < 1 µg/mL | > 64 µg/mL | < 1 µg/mL | < 1 µg/mL | 2 µg/mL (≈ 3.61 µM) | 4 µg/mL (≈ 7.21 µM) |
